Test results as given in ChEMBL document CHEMBL2321859, “Cytotoxic betulin-derived hydroxypropargylamines trigger apoptosis” (Bioorg Med Chem, 2013).
Values after ≈ are worked out from the molar mass of the structure shown. Blank lines part the entries; values can stand above or below the compound they belong to. Active and inactive are the calls of the source. The calls are words filed in the database; no cut-off is given here.

Tests used:
[1] = Cytotoxicity against human 518A2 cells assessed as cell viability after 96 hrs by SRB assay; format: functional, cell-based; conditions: Homo sapiens, 518A2, 96 h
A549 [2] = assay: Induction of apoptosis in human A549 cells assessed as chromatin condensation by acridine orange/propidium iodide staining; format: functional, cell-based
A549 [3] = assay: Induction of apoptosis in human A549 cells assessed as membrane blebbing by acridine orange/propidium iodide staining; format: functional, cell-based
A549 [4] = assay: Induction of apoptosis in human A549 cells assessed as cell shrinking by acridine orange/propidium iodide staining; format: functional, cell-based
A549 [5] = assay: Induction of apoptosis in human A549 cells assessed as DNA fragmentation by DNA laddering assay; format: functional, cell-based
How it was run: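 DNA fragmentation was checked by DNA laddering in treated human cancer cells, as an indicator of apoptotic cell death.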

A549 [6] = assay: Cell cycle arrest in human A549 cells assessed as accumulation at G2/M phase by acridine orange/propidium iodide staining; format: functional, cell-based
DLD-1 = assay: Cytotoxicity against human DLD1 cells assessed as cell viability after 96 hrs by SRB assay; format: functional, cell-based; conditions: Homo sapiens, DLD-1, 96 h
MCF7 = assay: Cytotoxicity against human MCF7 cells assessed as cell viability after 96 hrs by SRB assay; format: functional, cell-based; conditions: Homo sapiens, MCF7, 96 h
SW-1736 = assay: Cytotoxicity against human SW1736 cells assessed as cell viability after 96 hrs by SRB assay; format: functional, cell-based; conditions: Homo sapiens, SW-1736, 96 h
A2780 = assay: Cytotoxicity against human A2780 cells assessed as cell viability after 96 hrs by SRB assay; format: functional, cell-based; conditions: Homo sapiens, A2780, 96 h
NIH3T3 = assay: Cytotoxicity against mouse NIH/3T3 cells assessed as cell viability after 96 hrs by SRB assay; format: cell-based; conditions: NIH3T3, 96 h
[7] = Cytotoxicity against human Lipo cells assessed as cell viability after 96 hrs by SRB assay; format: functional, cell-based; conditions: Homo sapiens, Lipo, 96 h
8505C = assay: Cytotoxicity against human 8505C cells assessed as cell viability after 96 hrs by SRB assay; format: functional, cell-based; conditions: Homo sapiens, 8505C, 96 h
A549 [8] = assay: Cytotoxicity against human A549 cells assessed as cell viability after 96 hrs by SRB assay; format: functional, cell-based; conditions: Homo sapiens, A549, 96 h
A549 [9] = assay: Induction of apoptosis in human A549 cells assessed as early apoptotic cells at 10 uM after 6 hrs by annexin V/propidium iodide staining-based FACS flow cytometric analysis relative to control; format: functional
How it was run: (§1)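 A549 cells incubated 6 h with compound, then analysed by FACS annexin V/propidium iodide assay. Phosphatidylserine translocation to the outer membrane was taken as the early-apoptosis marker. Cells were scored as percentage dying by necrosis versus programmed cell death. Betulinic acid and maslinic acid were the reference standards.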

[10] = Cytotoxicity against human A253 cells assessed as cell viability after 96 hrs by SRB assay; format: functional, cell-based; conditions: Homo sapiens, A253, 96 h
[11] = Solubility of the compound in water/DMSO mixture; format: physicochemical
How it was run: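 Solubility was measured in water/DMSO (95:5, v/v) by HPLC with UV/vis detection.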

A549 [12] = assay: Induction of apoptosis in human A549 cells assessed as early apoptotic cells at 5 uM after 6 hrs by annexin V/propidium iodide staining-based FACS flow cytometric analysis relative to control; format: functional; how it was run: as §1
[13] = water/DMSO mixture, read-out: solubility

Compound: C=C(C)[C@@H]1CC[C@]2([C@@H](O)C#CCN(CCC)CCC)CC[C@]3(C)[C@H](CC[C@@H]4[C@@]5(C)CC[C@H](OC(C)=O)C(C)(C)[C@@H]5CC[C@]43C)[C@@H]12.CI
IC50 [1]: 4.6 µM
Activity (A549 [2]): Active
Activity (A549 [3]): Active
Activity (A549 [4]): Active
Activity (A549 [5]): Active
Activity (A549 [6]): Active
IC50 (DLD-1): 4.8 µM
IC50 (MCF7): 3.2 µM
IC50 (SW-1736): 3.2 µM
IC50 (A2780): 2.3 µM
IC50 (NIH3T3): 6.8 µM
IC50 [7]: 4.3 µM
IC50 (8505C): 4.1 µM
IC50 (A549 [8]): 4.5 µM
Activity (A549 [9]): >90%
IC50 [10]: 3.5 µM

solubility [11, 13]: 312 µg/mL
Compound: C=C(C)[C@@H]1CC[C@]2([C@H](O)C#CCN(C)C)CC[C@]3(C)[C@H](CC[C@@H]4[C@@]5(C)CC[C@H](OC(C)=O)C(C)(C)[C@@H]5CC[C@]43C)[C@@H]12.Cl
IC50 [1]: 7.2 µM
IC50 (DLD-1): 12.9 µM
IC50 (MCF7): 3.7 µM
IC50 (SW-1736): 6.5 µM
IC50 (A2780): 4.9 µM
IC50 (NIH3T3): 5.8 µM
IC50 [7]: 8.6 µM
IC50 (8505C): 6.7 µM
IC50 (A549 [8]): 11.1 µM
IC50 [10]: 6.4 µM

solubility [11, 13]: 192 µg/mL
Compound: C=C(C)[C@@H]1CC[C@]2([C@H](O)C#CCN3CCOCC3)CC[C@]3(C)[C@H](CC[C@@H]4[C@@]5(C)CC[C@H](OC(C)=O)C(C)(C)[C@@H]5CC[C@]43C)[C@@H]12.Cl
IC50 [1]: 7 µM
IC50 (DLD-1): 5 µM
IC50 (MCF7): 7.7 µM
IC50 (SW-1736): 8.9 µM
IC50 (A2780): 4.1 µM
Activity (A549 [12]): >90%
IC50 (NIH3T3): 7.2 µM
IC50 [7]: 2.4 µM
IC50 (8505C): 7.2 µM
IC50 (A549 [8]): 7.6 µM
IC50 [10]: 5.2 µM

Compound: C=C(C)[C@@H]1CC[C@]2(C(=O)O)CC[C@]3(C)[C@H](CC[C@@H]4[C@@]5(C)CC[C@H](O)C(C)(C)[C@@H]5CC[C@]43C)[C@@H]12 [BETULINIC ACID]
solubility ([11]; buffer): 166 µg/mL (≈ 363 µM)
IC50 (A2780): 11 µM
IC50 (NIH3T3): 10 µM
IC50 [7]: 9.7 µM

solubility [11, 13]: 182 µg/mL (≈ 332 µM)
Compound: C=C(C)[C@@H]1CC[C@]2([C@H](O)C#CCN3CCCC3)CC[C@]3(C)[C@H](CC[C@@H]4[C@@]5(C)CCC(=O)C(C)(C)[C@@H]5CC[C@]43C)[C@@H]12
IC50 [1]: 5.6 µM
IC50 (DLD-1): 2.6 µM
IC50 (MCF7): 3.1 µM
IC50 (SW-1736): 6 µM
IC50 (A2780): 3.6 µM
IC50 (NIH3T3): 6.4 µM
IC50 [7]: 5.6 µM
IC50 (8505C): 3.4 µM
IC50 (A549 [8]): 3.5 µM
IC50 [10]: 3.4 µM

Compound: C#C[C@H](O)[C@]12CC[C@@H](C(=C)C)[C@@H]1[C@H]1CC[C@@H]3[C@@]4(C)CCC(=O)C(C)(C)[C@@H]4CC[C@@]3(C)[C@]1(C)CC2
IC50 [1]: 22.4 µM
IC50 (DLD-1): 19 µM
IC50 (MCF7): 17.1 µM
IC50 (SW-1736): 18.4 µM
IC50 (A2780): 9.8 µM
IC50 (NIH3T3): > 35 µM
IC50 [7]: 21.7 µM
IC50 (8505C): 16.7 µM
IC50 (A549 [8]): 21.2 µM
IC50 [10]: 13.4 µM

Compound: C=C(C)[C@@H]1CC[C@]2([C@@H](O)CCCN(C(C)C)C(C)C)CC[C@]3(C)[C@H](CC[C@@H]4[C@@]5(C)CC[C@H](O)C(C)(C)[C@@H]5CC[C@]43C)[C@@H]12
IC50 [1]: 2.1 µM
Activity (A549 [2]): Active
Activity (A549 [3]): Active
Activity (A549 [4]): Active
Activity (A549 [5]): Active
Activity (A549 [6]): Active
IC50 (DLD-1): 2.3 µM
IC50 (MCF7): 0.7 µM
IC50 (SW-1736): 1.7 µM
IC50 (A2780): 1.6 µM
IC50 (NIH3T3): 1.7 µM
IC50 [7]: 2.3 µM
IC50 (8505C): 2.3 µM
IC50 (A549 [8]): 2.2 µM
Activity (A549 [9]): >90%
IC50 [10]: 1.8 µM

Compound: C#C[C@H](O)[C@]12CC[C@@H](C(=C)C)[C@@H]1[C@H]1CC[C@@H]3[C@@]4(C)CC[C@H](OC(C)=O)C(C)(C)[C@@H]4CC[C@@]3(C)[C@]1(C)CC2
IC50 [1]: 32.5 µM
IC50 (DLD-1): > 30 µM
IC50 (MCF7): 20.5 µM
IC50 (SW-1736): 23 µM
IC50 (A2780): 9.3 µM
IC50 (NIH3T3): 32.3 µM
IC50 [7]: 28.9 µM
IC50 (8505C): 22.9 µM
IC50 (A549 [8]): 42.2 µM
IC50 [10]: 16.5 µM

solubility [11, 13]: 100 µg/mL
Compound: C=C(C)[C@@H]1CC[C@]2([C@H](O)C#CCN(C3CCCCC3)C3CCCCC3)CC[C@]3(C)[C@H](CC[C@@H]4[C@@]5(C)CC[C@H](OC(C)=O)C(C)(C)[C@@H]5CC[C@]43C)[C@@H]12.Cl
IC50 [1]: > 30 µM
IC50 (DLD-1): > 30 µM
IC50 (MCF7): > 30 µM
IC50 (SW-1736): > 30 µM
IC50 (A2780): > 30 µM
IC50 (NIH3T3): > 30 µM
IC50 [7]: > 30 µM
IC50 (8505C): > 30 µM
IC50 (A549 [8]): > 30 µM
IC50 [10]: > 30 µM

solubility [11, 13]: 178 µg/mL
Compound: C=C(C)[C@@H]1CC[C@]2([C@H](O)C#CCN3CCNCC3)CC[C@]3(C)[C@H](CC[C@@H]4[C@@]5(C)CC[C@H](OC(C)=O)C(C)(C)[C@@H]5CC[C@]43C)[C@@H]12.Cl
IC50 [1]: 5 µM
IC50 (DLD-1): 5.2 µM
IC50 (MCF7): 2.5 µM
IC50 (SW-1736): 7.7 µM
IC50 (A2780): 2.7 µM
IC50 (NIH3T3): 4 µM
IC50 [7]: 2.7 µM
IC50 (8505C): 6.9 µM
IC50 (A549 [8]): 6.5 µM
IC50 [10]: 4.6 µM
